Activity calls are given as the source filed them.
Assays:
HGC-27 [1] = test: Anticancer activity against human HGC-27 cells assessed as inhibition of cell proliferation after 48 hrs by MTT assay; type: functional, cell-based
In short: (§1)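 MTT assay with 48 h compound exposure. MTT solution was then added and incubated 4 h at 37 °C, the supernatant discarded and formazan dissolved in DMSO, with absorbance read at 490 nm. IC50 values were calculated from three independent experiments, reported as mean SD.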

[2] = Selectivity index, ratio of IC50 for human GES1 cells to IC50 for human SGC-7901 cells assessed as inhibition of cell proliferation after 48 hrs by MTT assay
In short: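 Fold selectivity is the IC50 in GES-1 normal gastric epithelial cells divided by the IC50 in the gastric cancer line (HGC-27, MGC-803 or SGC-7901). Both IC50s come from 48 h exposure, MTT (4 h, 37 °C), DMSO solubilisation and 490 nm absorbance, with three independent experiments.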

HGC-27 [3] = test: Inhibition of Ras/Raf/MEK/ERK signalling pathway in human HGC-27 cells assessed as downregulation of c-Myc expression at 0.5 to 1.5 umol/L after 48 hrs by Western blot analysis; type: cell-based; details: dose micromol/L 0.5-1.5, time 48.0 hrs
In short: (§2)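 Cells treated with graded concentrations or DMSO for 48 h, then harvested and lysed. Lysates denatured, resolved by SDS-PAGE and transferred to nitrocellulose. Membranes blocked with 5% skimmed milk and probed with primary antibodies at 4 °C for 8 h, then with secondary antibodies. Bands detected by ECL.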

HGC-27 [4] = test: Cell cycle arrest at M phase in human HGC-27 cells assessed as upregulation of p-Histone-3 level at 0.5 to 1.5 umol/L after 48 hrs by Western blot analysis; type: functional, cell-based; details: dose micromol/L 0.5-1.5, time 48.0 hrs
In short: (§3)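 Western blot. Cells were treated with compound concentrations or DMSO for 48 h, then lysed, and lysates were denatured, run on SDS-PAGE and transferred to nitrocellulose. After blocking in 5% skimmed milk, membranes were incubated with primary antibodies at 4 °C for 8 h, then secondary antibodies, with ECL detection.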

MGC-803 [5] = test: Cell cycle arrest at G2 phase in human MGC-803 cells assessed as downregulation of Cyclin B level at 0.5 to 1.5 umol/L after 48 hrs by Western blot analysis; type: functional, cell-based; details: dose micromol/L 0.5-1.5, time 48.0 hrs; in short: as §3
SGC-7901 [6] = test: Cell cycle arrest in human SGC-7901 cells assessed as accumulation at G2/M phase at 0.5 to 1.5 umol/L after 48 hrs by RNase/propidium iodide staining based flow cytometry; type: functional; details: dose micromol/L 0.5-1.5, time 48.0 hrs
In short: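 MGC-803, SGC-7901 and HGC-27 cells were seeded in 6-well plates and treated 48 h with compound or DMSO. Cells were then harvested and fixed in 70% cold ethanol at 4 °C for 8 h, and cell-cycle phase distribution was quantified by flow cytometry.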

MGC-803 [7] = test: Inhibition of Ras/Raf/MEK/ERK signalling pathway in human MGC-803 cells assessed as downregulation of c-Myc expression at 0.5 to 1.5 umol/L after 48 hrs by Western blot analysis; type: cell-based; details: dose micromol/L 0.5-1.5, time 48.0 hrs; in short: as §2
MGC-803 [8] = test: Inhibition of Akt/mTOR signalling pathway in human MGC-803 cells assessed as decrease in mTOR phosphorylation at Ser2448 residue at 0.5 to 1.5 umol/L after 48 hrs by Western blot analysis; type: cell-based; details: dose micromol/L 0.5-1.5, time 48.0 hrs; in short: as §2
SGC-7901 [9] = test: Induction of apoptosis in human SGC-7901 cells assessed as downregulation of Bcl-2 level at 0.5 to 1.5 umol/L after 48 hrs Western blot analysis; type: functional, cell-based; details: dose micromol/L 0.5-1.5, time 48.0 hrs; in short: as §3
PC-3 = test: Anticancer activity against human PC-3 cells assessed as inhibition of cell proliferation after 48 hrs by MTT assay; type: functional, cell-based; details: PC-3, 48 h; in short: as §1
MGC-803 [10] = test: Induction of apoptosis in human MGC-803 cells assessed as downregulation of Bcl-2 level at 0.5 to 1.5 umol/L after 48 hrs Western blot analysis; type: functional, cell-based; details: dose micromol/L 0.5-1.5, time 48.0 hrs; in short: as §3
MGC-803 [11] = test: Induction of apoptosis in human MGC-803 cells assessed as downregulation of c-IAP1 level at 0.5 to 1.5 umol/L after 48 hrs Western blot analysis; type: functional, cell-based; details: dose micromol/L 0.5-1.5, time 48.0 hrs; in short: as §3
MGC-803 [12] = test: Inhibition of colony formation in human MGC-803 cells at 0.5 to 1.5 umol/L after 7 days by crystal violet staining based assay; type: functional, cell-based; details: dose micromol/L 0.5-1.5, time 7.0 day
In short: (§4)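 5000 cells per well seeded and held 24 h at 37 °C, 5% CO2, then exposed to graded concentrations (0.5, 1, 1.5 µmol/L). After 7 days the medium was removed and wells were washed twice with PBS. Colonies fixed in 4% paraformaldehyde and stained with 0.1% crystal violet.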

SGC-7901 [13] = test: Inhibition of colony formation in human SGC-7901 cells at 0.5 to 1.5 umol/L after 7 days by crystal violet staining based assay; type: functional, cell-based; details: dose micromol/L 0.5-1.5, time 7.0 day; in short: as §4
MGC-803 [14] = test: Inhibition of Akt/mTOR signalling pathway in human MGC-803 cells assessed as decrease in AKT phosphorylation at Ser473 residue at 0.5 to 1.5 umol/L after 48 hrs by Western blot analysis; type: cell-based; details: dose micromol/L 0.5-1.5, time 48.0 hrs; in short: as §2
MGC-803 [15] = test: Inhibition of Ras/Raf/MEK/ERK signalling pathway in human MGC-803 cells assessed as decrease in c-Raf phosphorylation after 48 hrs by Western blot analysis; type: cell-based; details: dose micromol/L 0.5-1.5, time 48.0 hrs; in short: as §2
HGC-27 [16] = test: Cell cycle arrest at G2 phase in human HGC-27 cells assessed as downregulation of Cyclin B level at 0.5 to 1.5 umol/L after 48 hrs by Western blot analysis; type: functional, cell-based; details: dose micromol/L 0.5-1.5, time 48.0 hrs; in short: as §3
HGC-27 [17] = test: Anticancer activity against human HGC-27 cells assessed as cell growth at 0.5 to 1.5 umol/L after 48 hrs by MTT assay relative to control; type: functional; details: dose micromol/L 0.5-1.5
SGC-7901 [18] = test: Induction of apoptosis in human SGC-7901 cells assessed as cleavage of caspase-7 at 0.5 to 1.5 umol/L after 48 hrs Western blot analysis; type: functional, cell-based; details: dose micromol/L 0.5-1.5, time 48.0 hrs; in short: as §3
MGC-803 [19] = test: Induction of apoptosis in human MGC-803 cells assessed as induction of DNA fragmentation at 0.5 to 1.5 umol/L after 48 hrs by imaging analysis; type: functional, cell-based; details: dose micromol/L 0.5-1.5, time 48.0 hrs
GES1 = test: Cytotoxicity against human GES1 cells assessed as inhibition of cell proliferation after 48 hrs by MTT assay; type: cell-based; details: GES1, 48 h
In short: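 Normal gastric epithelial GES-1 cells were exposed to compound for 48 h. MTT was then added for 4 h at 37 °C. Formazan was dissolved in DMSO after the supernatant was removed, and absorbance was read at 490 nm. IC50 was computed from three independent experiments, given as mean SD.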

SGC-7901 [20] = test: Induction of apoptosis in human SGC-7901 cells after 48 hrs by flow cytometry analysis; type: functional, cell-based; details: dose micromol/L 0.5-1.5, time 48.0 hrs
SGC-7901 [21] = test: Inhibition of Ras/Raf/MEK/ERK signalling pathway in human SGC-7901 cells assessed as downregulation of FoxO3a expression at 0.5 to 1.5 umol/L after 48 hrs by Western blot analysis; type: cell-based; details: dose micromol/L 0.5-1.5, time 48.0 hrs; in short: as §2
MGC-803 [22] = test: Anticancer activity against human MGC-803 cells assessed as cell growth at 0.5 to 1.5 umol/L after 48 hrs by MTT assay relative to control; type: functional; details: dose micromol/L 0.5-1.5
SGC-7901 [23] = test: Cell cycle arrest at G2 phase in human SGC-7901 cells assessed as downregulation of CDK1 level at 0.5 to 1.5 umol/L after 48 hrs by Western blot analysis; type: functional, cell-based; details: dose micromol/L 0.5-1.5, time 48.0 hrs; in short: as §3
HGC-27 [24] = test: Induction of apoptosis in human HGC-27 cells assessed as downregulation of Bcl-2 level at 0.5 to 1.5 umol/L after 48 hrs Western blot analysis; type: functional, cell-based; details: dose micromol/L 0.5-1.5, time 48.0 hrs; in short: as §3
SGC-7901 [25] = test: Anticancer activity against human SGC-7901 cells assessed as cell growth at 0.5 to 1.5 umol/L after 48 hrs by MTT assay relative to control; type: functional; details: dose micromol/L 0.5-1.5

COc1cc(N(Cc2nc3ccccc3[nH]2)S(=O)(=O)c2ccc(C)cc2)cc(OC)c1OC
6.6: Ratio IC50 [2]
<2: fold change (FC) (HGC-27 [17]) | fold change (FC) (MGC-803 [22]) | fold change (FC) (SGC-7901 [25])
15.2 µM: IC50 (GES1)
3.34 µM: IC50 (PC-3)
active: Activity (HGC-27 [1]) Dose-dependent effect | inhibition (HGC-27 [3]) | Activity (HGC-27 [4]) | Activity (MGC-803 [5]) | Activity (SGC-7901 [6]) | inhibition (MGC-803 [7]) | inhibition (MGC-803 [8]) | Activity (SGC-7901 [9]) | Activity (MGC-803 [10]) | Activity (MGC-803 [11]) | inhibition (MGC-803 [12]) | inhibition (SGC-7901 [13]) | inhibition (MGC-803 [14]) | inhibition (MGC-803 [15]) Dose-dependent effect | Activity (HGC-27 [16]) | Activity (SGC-7901 [18]) | Activity (MGC-803 [19]) | Activity (SGC-7901 [20]) Dose-dependent effect | inhibition (SGC-7901 [21]) | Activity (SGC-7901 [23]) | Activity (HGC-27 [24])
1.61 µM: IC50 (HGC-27 [1]; HGC-27, 48 h)

— ChEMBL document CHEMBL4665669, “Novel tertiary sulfonamide derivatives containing benzimidazole moiety as potent anti-gastric cancer agents: Design, synthesis and SAR studies” (Eur J Med Chem, 2019)
